In ChEMBL document CHEMBL1123402, “Saturated analogues of poison ivy allergens. Synthesis of trans,trans- and cis,trans-3-alkyl-1,2-cyclohexanediols and sensitizing properties in allergic contact dermatitis” (1986):
Several values for one entry are separate records, joined by “and”; a condition that tells them apart may be missing. Identical values can stand only once.

Tests used:
Cavia porcellus [1] = species on record: Cavia porcellus; test: Allergic contact dermatitis in guinea pig at 14 umol (3 injections) and expressed as number of animals reading with a test intensity of 2; assay type: functional
Outline: (§1)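 Guinea pigs sensitized with the alkylcyclohexanediol in Freund complete adjuvant (3-injection schedule per curator). Elicitation by open epicutaneous test of the dose in ethanol. Read at 48 h on a scale: 0 none, 0.5 slight partial erythema, 1 erythema over the whole area, 2 erythema plus swelling, 3 swelling well beyond the area. FCA-treated control groups of eight animals.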

Cavia porcellus [2] = species on record: Cavia porcellus; test: Allergic contact dermatitis in guinea pig at 14 umol (5 injections) and expressed as number of animals reading with a test intensity of 2; assay type: functional
Outline: (§2)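 Sensitization by the FCAT method with five injections: the first sensitization was boosted by two injections of alkylcyclohexanediol in Freund complete adjuvant 1 week after the first test. Open epicutaneous challenge used the stated dose in ethanol, read at 48 h on a 0–3 erythema/swelling scale. Irritation thresholds were set on FCA-injected controls, with groups of eight per experiment.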

Cavia porcellus [3] = species on record: Cavia porcellus; test: Allergic contact dermatitis in guinea pig at 14 umol (3 injections) and expressed as number of animals reading with a test intensity of 0; assay type: functional; outline: as §1
Cavia porcellus [4] = species on record: Cavia porcellus; test: Allergic contact dermatitis in guinea pig at 14 umol (3 injections) and expressed as number of animals reading with a test intensity of 0.5; assay type: functional; outline: as §1
Cavia porcellus [5] = species on record: Cavia porcellus; test: Allergic contact dermatitis in guinea pig at 14 umol (5 injections) and expressed as number of animals reading with a test intensity of 0; assay type: functional; outline: as §2
Cavia porcellus [6] = species on record: Cavia porcellus; test: Allergic contact dermatitis in guinea pig at 14 umol (5 injections) and expressed as number of animals reading with a test intensity of 0.5; assay type: functional; outline: as §2
Cavia porcellus [7] = species on record: Cavia porcellus; test: Allergic contact dermatitis in guinea pig at 14 umol (5 injections) and expressed as number of animals reading with a test intensity of 1; assay type: functional; outline: as §2
Cavia porcellus [8] = species on record: Cavia porcellus; test: Ability to induce allergic contact dermatitis in guinea pig at 14 umol (3 injections)of the compound and expressed as no. of positive animals out of 8; assay type: functional; outline: as §1
Cavia porcellus [9] = species on record: Cavia porcellus; test: Ability to induce allergic contact dermatitis in guinea pig at 14 umol (5 injections)of the compound and expressed as no. of positive animals out of 8; assay type: functional; outline: as §2
Cavia porcellus [10] = species on record: Cavia porcellus; test: Ability to induce allergic contact dermatitis in guinea pig at 3.8 umol (5 injections)of the compound and expressed as no. of positive animals out of 8; assay type: functional; outline: as §2
Cavia porcellus [11] = species on record: Cavia porcellus; test: Ability to induce allergic contact dermatitis in guinea pig at 7.6 umol (5 injections)of the compound and expressed as no. of positive animals out of 8; assay type: functional; outline: as §2
Cavia porcellus [12] = species on record: Cavia porcellus; test: Ability to induce allergic contact dermatitis in guinea pig at 14 umol (3 injections) and expressed as average skin reaction; assay type: functional; outline: as §1
Cavia porcellus [13] = species on record: Cavia porcellus; test: Ability to induce allergic contact dermatitis in guinea pig at 14 umol (5 injections) and expressed as average skin reaction; assay type: functional; outline: as §2
Cavia porcellus [14] = species on record: Cavia porcellus; test: Allergic contact dermatitis in guinea pig at 3.8 umol (3 injections) and expressed as number of animals reading with a test intensity of 0; assay type: functional; outline: as §1
Cavia porcellus [15] = species on record: Cavia porcellus; test: (§3) Allergic contact dermatitis in guinea pig at 7.6 umol (5 injections) and expressed as number of animals reading with a test intensity of 1; assay type: functional; outline: as §2
Cavia porcellus [16] = species on record: Cavia porcellus; test: Allergic contact dermatitis in guinea pig at 7.6 umol (5 injections) and expressed as number of animals reading with a test intensity of 0; assay type: functional; outline: as §2
Cavia porcellus [17] = species on record: Cavia porcellus; test: Allergic contact dermatitis in guinea pig at 14 umol (3 injections) and expressed as number of animals reading with a test intensity of 1; assay type: functional; outline: as §1
Cavia porcellus [18] = species on record: Cavia porcellus; test: Ability to induce allergic contact dermatitis in guinea pig at 3.8 umol (3 injections) and expressed as average skin reaction; assay type: functional; outline: as §1
Cavia porcellus [19] = species on record: Cavia porcellus; test: Ability to induce allergic contact dermatitis in guinea pig at 3.8 umol (5 injections) and expressed as average skin reaction; assay type: functional; outline: as §2
Cavia porcellus [20] = species on record: Cavia porcellus; test: (§4) Ability to induce allergic contact dermatitis in guinea pig at 7.6 umol (5 injections) and expressed as average skin reaction; assay type: functional; outline: as §2
Cavia porcellus [21] = species on record: Cavia porcellus; test: as §4; assay type: functional; outline: as §2; remark: listed apart in the source
Cavia porcellus [22] = species on record: Cavia porcellus; test: as §3; assay type: functional; outline: as §2; remark: listed apart in the source
Cavia porcellus [23] = species on record: Cavia porcellus; test: Allergic contact dermatitis in guinea pig at 7.6 umol (5 injections) and expressed as number of animals reading with a test intensity of 2; assay type: functional; outline: as §2
Cavia porcellus [24] = species on record: Cavia porcellus; test: Allergic contact dermatitis in guinea pig at 3.8 umol (3 injections) and expressed as number of animals reading with a test intensity of 0.5; assay type: functional; outline: as §1
Cavia porcellus [25] = species on record: Cavia porcellus; test: Allergic contact dermatitis in guinea pig at 3.8 umol (3 injections) and expressed as number of animals reading with a test intensity of 1; assay type: functional; outline: as §1
Cavia porcellus [26] = species on record: Cavia porcellus; test: Allergic contact dermatitis in guinea pig at 3.8 umol (3 injections) and expressed as number of animals reading with a test intensity of 2; assay type: functional; outline: as §1
Cavia porcellus [27] = species on record: Cavia porcellus; test: Allergic contact dermatitis in guinea pig at 3.8 umol (5 injections) and expressed as number of animals reading with a test intensity of 0; assay type: functional; outline: as §2
Cavia porcellus [28] = species on record: Cavia porcellus; test: Allergic contact dermatitis in guinea pig at 3.8 umol (5 injections) and expressed as number of animals reading with a test intensity of 0.5; assay type: functional; outline: as §2
Cavia porcellus [29] = species on record: Cavia porcellus; test: Allergic contact dermatitis in guinea pig at 3.8 umol (5 injections) and expressed as number of animals reading with a test intensity of 1; assay type: functional; outline: as §2
Cavia porcellus [30] = species on record: Cavia porcellus; test: Allergic contact dermatitis in guinea pig at 3.8 umol (5 injections) and expressed as number of animals reading with a test intensity of 2; assay type: functional; outline: as §2
Cavia porcellus [31] = species on record: Cavia porcellus; test: Ability to induce allergic contact dermatitis in guinea pig at 3.8 umol (3 injections)of the compound and expressed as no. of positive animals out of 8
Cavia porcellus [32] = species on record: Cavia porcellus; test: Ability to induce allergic contact dermatitis in guinea pig at 3.8 umol (3 injections)of the compound and expressed as no. of positive animals out of 8; assay type: functional; outline: as §1
Cavia porcellus [33] = species on record: Cavia porcellus; test: Ability to induce allergic contact dermatitis in guinea pig at 3.8 umol (5 injections) and expressed as no. of positive animals out of 8; assay type: functional; outline: as §2
Cavia porcellus [34] = species on record: Cavia porcellus; test: Ability to induce allergic contact dermatitis in guinea pig at 7.6 umol (3 injections)of the compound and expressed as no. of positive animals out of 8; assay type: functional; outline: as §1
Cavia porcellus [35] = species on record: Cavia porcellus; test: Allergic contact dermatitis in guinea pig at 7.6 umol (3 injections) and expressed as number of animals reading with a test intensity of 0; assay type: functional; outline: as §1
Cavia porcellus [36] = species on record: Cavia porcellus; test: Allergic contact dermatitis in guinea pig at 7.6 umol (3 injections) and expressed as number of animals reading with a test intensity of 0.5; assay type: functional; outline: as §1
Cavia porcellus [37] = species on record: Cavia porcellus; test: Allergic contact dermatitis in guinea pig at 7.6 umol (3 injections) and expressed as number of animals reading with a test intensity of 2; assay type: functional; outline: as §1
Cavia porcellus [38] = species on record: Cavia porcellus; test: Allergic contact dermatitis in guinea pig at 7.6 umol (5 injections) and expressed as number of animals reading with a test intensity of 0.5; assay type: functional; outline: as §2
Cavia porcellus [39] = species on record: Cavia porcellus; test: Ability to induce allergic contact dermatitis in guinea pig at 7.6 umol (3 injections) and expressed as average skin reaction; assay type: functional; outline: as §1
Cavia porcellus [40] = species on record: Cavia porcellus; test: Allergic contact dermatitis in guinea pig at 7.6 umol (3 injections) and expressed as number of animals reading with a test intensity of 1; assay type: functional; outline: as §1
Cavia porcellus [41] = species on record: Cavia porcellus; test: Ability to induce allergic contact dermatitis in guinea pig at 3.8 umol (3 injections)of the compound and expressed as no. of positive animals out of 16; assay type: functional; outline: as §1
Cavia porcellus [42] = species on record: Cavia porcellus; test: Ability to induce allergic contact dermatitis in guinea pig at 3.8 umol (5 injections)of the compound and expressed as no. of positive animals out of 16; assay type: functional
Cavia porcellus [43] = species on record: Cavia porcellus; test: Ability to induce allergic contact dermatitis in guinea pig at 7.6 umol (3 injections)of the compound and expressed as no. of positive animals out of 16; assay type: functional; outline: as §1
Cavia porcellus [44] = species on record: Cavia porcellus; test: Ability to induce allergic contact dermatitis in guinea pig at 7.6 umol (5 injections)of the compound and expressed as no. of positive animals out of 16; assay type: functional

Row | SMILES | No. of animals (Cavia porcellus [14]) | Average skin reaction (Cavia porcellus [18]) | Average skin reaction (Cavia porcellus [19]) | No. of animals (Cavia porcellus [23]) | No. of animals (Cavia porcellus [24]) | No. of animals (Cavia porcellus [25]) | No. of animals (Cavia porcellus [26]) | No. of animals (Cavia porcellus [27]) | No. of animals (Cavia porcellus [28]) | No. of animals (Cavia porcellus [29]) | No. of animals (Cavia porcellus [30]) | No. of animals (Cavia porcellus [35]) | No. of animals (Cavia porcellus [36]) | No. of animals (Cavia porcellus [38]) | Average skin reaction (Cavia porcellus [39]) | No. of animals (Cavia porcellus [40]) | other results
1 | CCCCCCCCCC[C@H]1CCC[C@@H](O)[C@@H]1O | 4 | 0.3 | 0.5 | 0 | 3 | 1 | 0 | 2 | 4 | 2 | 0 | – | – | – | – | – | No. of animals (Cavia porcellus [1]): 2; No. of animals (Cavia porcellus [2]): 2; No. of animals (Cavia porcellus [3]): 2; No. of animals (Cavia porcellus [4]): 2; No. of animals (Cavia porcellus [5]): 1; No. of animals (Cavia porcellus [6]): 3; No. of animals (Cavia porcellus [7]): 2; No. of positive animals (Cavia porcellus [8]): 6; No. of positive animals (Cavia porcellus [9]): 7; No. of positive animals (Cavia porcellus [10]): 6; No. of positive animals (Cavia porcellus [11]): 6 and 7; Average skin reaction (Cavia porcellus [12]): 0.9; Average skin reaction (Cavia porcellus [13]): 0.9; No. of animals (Cavia porcellus [15]): 5; No. of animals (Cavia porcellus [16]): 2 and 1; No. of animals (Cavia porcellus [17]): 2; Average skin reaction (Cavia porcellus [20]): 0.7; Average skin reaction (Cavia porcellus [21]): 0.5; No. of animals (Cavia porcellus [22]): 1; No. of positive animals (Cavia porcellus [31]): 4
2 | CCCCCCCCCCCCCCC[C@H]1CCC[C@H](O)[C@@H]1O | 3 | 0.3 | 0.5 | 0 | 5 | 0 | 0 | 2 | 4 | 2 | 0 | 1 | 6 | 2 and 1 | 0.5 | 1 | No. of positive animals (Cavia porcellus [32]): 5; No. of positive animals (Cavia porcellus [33]): 6; No. of positive animals (Cavia porcellus [34]): 7; No. of animals (Cavia porcellus [37]): 0
3 | CCCCCCCCCCCCCCC[C@H]1CCC[C@@H](O)[C@@H]1O | 4 | 0.5 | 0.8 | 0 | 8 | 4 | 0 | 2 | 4 | 9 | 1 | 2 | 2 | 2 and 1 | 0.8 | 12 | No. of positive animals (Cavia porcellus [41]): 12; No. of positive animals (Cavia porcellus [42]): 14; No. of positive animals (Cavia porcellus [43]): 14; No. of positive animals (Cavia porcellus [44]): 15
